Calls of active or inactive are those of the source. No cut-off for these calls is given here.
Columns and labels:
[1] = molecular target: Voltage-gated potassium channel, KQT; KCNQ2(Kv7.2)/KCNQ3(Kv7.3) (Homo sapiens, UniProt O43525+O43526); assay: Activation of KCNQ2/Q3 expressed in CHO cells by atomic absorption Rb'+ efflux assay; format: cell-based
In short: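 CHO cells stably expressing KCNQ2/KCNQ3 were plated at 20,000 cells/well overnight at 37 °C. They were loaded 3 h in buffer containing 5.4 mM RbCl (pH 7.4), then washed three times with 5.4 mM KCl buffer. Compound was applied in 20 mM K+ depolarization buffer for 10 min. Supernatant Rb+ was read by flame atomic absorption at 780 nm against a 0–5 mg/l calibration. EC50 from n = 3.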

[2] = molecular target: T1, Voltage-gated potassium channel, KQT; KCNQ2(Kv7.2)/KCNQ3(Kv7.3) (Homo sapiens) (UniProt O43526+O43525); assay: Activation of human KCNQ2/Q3 expressed in CHO cells assessed as increase in channel current at -40 mV holding potential at 10 uM by whole cell patch-clamp assay; format: cell-based
In short: (§1)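 Perforated whole-cell patch clamp was run on CHO cells stably expressing KCNQ2/KCNQ3. Cells were held at −80 mV for 500 ms, stepped to −40 mV for 800 ms, then returned to −80 mV for 800 ms. The activation current and the deactivation tail current were measured, with a time course of current recorded at −40 mV.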

[3] = molecular target: T2, Potassium voltage-gated channel subfamily KQT member 1 (Homo sapiens, UniProt P51787); assay: Activation of KCNQ1 expressed in HEK293 cells by atomic absorption Rb'+ efflux assay; format: cell-based
T2 sequence (P51787 whole entry): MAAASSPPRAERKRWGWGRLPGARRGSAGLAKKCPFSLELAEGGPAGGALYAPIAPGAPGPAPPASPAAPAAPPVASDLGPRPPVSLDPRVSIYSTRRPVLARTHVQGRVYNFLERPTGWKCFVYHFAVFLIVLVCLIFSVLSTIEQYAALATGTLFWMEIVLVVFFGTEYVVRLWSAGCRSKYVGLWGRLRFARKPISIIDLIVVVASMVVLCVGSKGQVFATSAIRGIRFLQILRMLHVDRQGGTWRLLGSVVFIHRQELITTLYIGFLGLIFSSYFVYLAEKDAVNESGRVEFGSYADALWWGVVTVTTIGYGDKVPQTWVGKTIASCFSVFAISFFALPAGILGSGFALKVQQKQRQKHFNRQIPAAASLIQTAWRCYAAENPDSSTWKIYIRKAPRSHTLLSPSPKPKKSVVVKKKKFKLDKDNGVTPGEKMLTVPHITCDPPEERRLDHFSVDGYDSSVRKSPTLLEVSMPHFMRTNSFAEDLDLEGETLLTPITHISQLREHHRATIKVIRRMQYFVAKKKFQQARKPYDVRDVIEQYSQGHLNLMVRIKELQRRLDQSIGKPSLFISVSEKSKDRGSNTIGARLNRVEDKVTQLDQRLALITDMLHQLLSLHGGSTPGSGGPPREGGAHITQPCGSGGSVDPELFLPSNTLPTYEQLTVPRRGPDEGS
In short: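 HEK293 cells stably expressing KCNQ1 (G418 selection) were plated at 20,000 cells/well overnight. They were loaded 3 h with 5.4 mM RbCl buffer at 37 °C and washed. Compound was applied in 20 mM K+ depolarization buffer for 10 min. Supernatant Rb+ was measured by flame atomic absorption at 780 nm. EC50 from n = 3.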

[4] = Selectivity ratio of EC50 for KCNQ1 to KCNQ2/Q3 by atomic absorption Rb'+ efflux assay
[5] = molecular target: T1, Voltage-gated potassium channel, KQT; KCNQ2(Kv7.2)/KCNQ3(Kv7.3) (Homo sapiens); assay: Activation of human KCNQ2/Q3 expressed in CHO cells held at -80 mV for 500 ms followed by depolarized to -40 mV for 800 ms followed by 800 ms pulse-back to -80 mV assessed as increase in both activation and deactivation tail current at 10 uM by whole cell patch-clamp assay
[6] = molecular target: T1, Voltage-gated potassium channel, KQT; KCNQ2(Kv7.2)/KCNQ3(Kv7.3) (Homo sapiens); assay: Activation of KCNQ2/Q3 expressed in CHO cells at 100 uM by atomic absorption Rb'+ efflux assay; format: cell-based
In short: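 Stable KCNQ2/KCNQ3 CHO cells were Rb+-loaded 3 h at 37 °C and washed. Compound was given once at a single screening concentration in 20 mM K+ depolarization buffer for 10 min. Supernatant Rb+ was measured by flame atomic absorption at 780 nm. A rubidium response under 15% of control was scored as no activity.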

[7] = molecular target: T1, Voltage-gated potassium channel, KQT; KCNQ2(Kv7.2)/KCNQ3(Kv7.3) (Homo sapiens); assay: Activation of human KCNQ2/Q3 expressed in CHO cells assessed as increase in channel current at -40 mV holding potential at 100 uM by whole cell patch-clamp assay; format: cell-based; in short: as §1
[8] = molecular target: T1, Voltage-gated potassium channel, KQT; KCNQ2(Kv7.2)/KCNQ3(Kv7.3) (Homo sapiens); assay: Activation of human KCNQ2/Q3 expressed in CHO cells held at -80 mV for 500 ms followed by depolarized to -40 mV for 800 ms followed by 800 ms pulse-back to -80 mV assessed as increase in both activation and deactivation tail current at 100 uM by whole cell patch-clamp assay

Chain of Voltage-gated potassium channel, KQT; KCNQ2(Kv7.2)/KCNQ3(Kv7.3) (O43526 whole entry): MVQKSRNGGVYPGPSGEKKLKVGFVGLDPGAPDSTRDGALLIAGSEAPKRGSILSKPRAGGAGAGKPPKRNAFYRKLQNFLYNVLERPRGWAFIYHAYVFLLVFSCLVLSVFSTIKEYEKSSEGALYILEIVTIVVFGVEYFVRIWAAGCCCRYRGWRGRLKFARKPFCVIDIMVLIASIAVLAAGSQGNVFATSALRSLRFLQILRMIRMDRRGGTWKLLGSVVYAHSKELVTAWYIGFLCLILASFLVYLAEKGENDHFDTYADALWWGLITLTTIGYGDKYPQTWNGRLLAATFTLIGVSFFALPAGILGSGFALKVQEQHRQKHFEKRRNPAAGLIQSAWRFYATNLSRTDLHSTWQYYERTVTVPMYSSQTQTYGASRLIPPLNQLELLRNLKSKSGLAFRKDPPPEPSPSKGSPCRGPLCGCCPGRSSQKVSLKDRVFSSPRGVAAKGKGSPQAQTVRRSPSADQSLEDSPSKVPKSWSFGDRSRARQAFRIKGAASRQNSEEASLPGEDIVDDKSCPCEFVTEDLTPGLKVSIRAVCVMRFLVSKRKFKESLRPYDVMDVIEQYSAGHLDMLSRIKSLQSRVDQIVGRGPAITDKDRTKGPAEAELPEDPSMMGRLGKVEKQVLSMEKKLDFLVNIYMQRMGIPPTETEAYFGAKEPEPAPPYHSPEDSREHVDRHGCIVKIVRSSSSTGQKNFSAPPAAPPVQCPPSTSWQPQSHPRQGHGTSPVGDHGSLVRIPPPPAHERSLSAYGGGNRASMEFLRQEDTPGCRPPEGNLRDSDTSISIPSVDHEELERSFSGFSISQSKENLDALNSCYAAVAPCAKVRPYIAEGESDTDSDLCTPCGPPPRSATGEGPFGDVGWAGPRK
Chain of Voltage-gated potassium channel, KQT; KCNQ2(Kv7.2)/KCNQ3(Kv7.3) (O43525 whole entry): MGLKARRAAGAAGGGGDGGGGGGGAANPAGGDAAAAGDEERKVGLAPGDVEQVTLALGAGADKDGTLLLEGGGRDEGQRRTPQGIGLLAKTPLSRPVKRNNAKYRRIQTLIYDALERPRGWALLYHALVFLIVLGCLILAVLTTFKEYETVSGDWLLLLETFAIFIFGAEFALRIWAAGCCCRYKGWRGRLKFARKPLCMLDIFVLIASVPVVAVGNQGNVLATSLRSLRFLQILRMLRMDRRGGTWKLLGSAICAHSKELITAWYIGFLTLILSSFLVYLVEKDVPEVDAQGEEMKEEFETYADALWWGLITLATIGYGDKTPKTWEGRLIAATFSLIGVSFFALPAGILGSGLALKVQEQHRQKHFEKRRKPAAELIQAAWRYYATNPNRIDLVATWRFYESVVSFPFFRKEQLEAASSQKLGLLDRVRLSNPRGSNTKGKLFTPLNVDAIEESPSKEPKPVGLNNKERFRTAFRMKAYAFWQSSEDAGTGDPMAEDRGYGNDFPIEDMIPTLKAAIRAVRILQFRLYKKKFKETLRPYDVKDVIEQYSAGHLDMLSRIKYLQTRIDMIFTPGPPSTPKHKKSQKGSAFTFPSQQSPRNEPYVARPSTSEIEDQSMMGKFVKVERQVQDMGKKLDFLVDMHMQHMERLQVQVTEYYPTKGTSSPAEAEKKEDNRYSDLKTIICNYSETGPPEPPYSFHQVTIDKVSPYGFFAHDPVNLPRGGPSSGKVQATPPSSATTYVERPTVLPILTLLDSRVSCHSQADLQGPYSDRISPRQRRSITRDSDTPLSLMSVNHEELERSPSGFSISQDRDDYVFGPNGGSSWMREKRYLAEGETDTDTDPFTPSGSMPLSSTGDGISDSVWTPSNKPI

Question: Which EC50 [1] does the source give for `CCOC(=O)Nc1ccc(NCc2ccc(F)cc2)cc1N` [EZOGABINE] here?
Answer: The EC50 was 430 nM.

Question: What about the Activity [2] of the same molecule?
Answer: Its Activity is “Active”.

Question: Which EC50 [1] does the source give for `CC(C)(C)c1cc(=O)n2nc(C(F)(F)F)c(-c3cccc4ccccc34)c2[nH]1` here?
Answer: Its EC50 is 19300 nM.

Question: What does the source list for `O=c1cc(-c2cc(F)c(Cl)nc2Cl)[nH]c2c(-c3ccccc3)c(C(F)(F)F)nn12`?
Answer: EC50 [1]: 60 nM; EC50 [3]: 49300 nM; Activity [2]: Active; Ratio EC50 [4]: 800; Activity [5]: Active

Question: With `O=c1cc(C(F)F)[nH]c2c(-c3ccccc3)c(C(F)(F)F)nn12` as the molecule, how does the EC50 [1] read?
Answer: Its EC50 is 4290 nM.

Question: For `Cc1cc(O)n2nc(C(F)(F)F)c(-c3ccccc3)c2n1`, which Activity [6] is on record?
Answer: The Activity was “inactive”.

Question: For `O=c1cc(CN2CCCCC2)[nH]c2c(-c3ccccc3)c(C(F)(F)F)nn12`, which Activity [6] is on record?
Answer: The Activity was “inactive”.

Question: With `O=c1cc(C(F)(F)F)[nH]c2c(-c3ccccc3)cnn12` as the molecule, how does the Activity [6] read?
Answer: Its Activity is “inactive”.

Question: Which EC50 [1] does the source give for `O=c1cc(-c2cc(F)c(F)c(F)c2F)[nH]c2c(-c3ccccc3)c(C(F)(F)F)nn12` here?
Answer: The EC50 was 600 nM.

Question: For `O=c1cc(-c2cccc([N+](=O)[O-])c2)[nH]c2c(-c3ccccc3)c(C(F)(F)F)nn12`, which EC50 [1] is on record?
Answer: Its EC50 is 570 nM.

Question: What does the source list for `O=c1cc(-c2cc(F)c(Cl)nc2Cl)[nH]c2c(-c3cccc4ccccc34)c(C(F)(F)F)nn12`?
Answer: EC50 [1]: 150 nM; Activity [2]: Active; Activity [5]: Active

Question: For `O=c1cc(-c2cc(F)c(F)cc2F)[nH]c2c(-c3ccc(Cl)cc3)c(C(F)(F)F)nn12`, which EC50 [1] is on record?
Answer: The EC50 was 210 nM.

Question: Which EC50 [1] does the source give for `O=c1cc(C(F)(F)F)[nH]c2c(-c3ccccc3)c(C(F)(F)F)nn12` here?
Answer: Its EC50 is 1460 nM.

Question: What about the Activity [7] of the same molecule?
Answer: Its Activity is “Active”.

Question: And the Activity [8]?
Answer: Its Activity is “Active”.

Question: Which Activity [6] does the source give for `CCOC(=O)c1c(C(F)(F)F)nn2c(=O)cc(CCl)[nH]c12` here?
Answer: Its Activity is “inactive”.

Question: For `COc1ccc(-c2c(C(F)(F)F)nn3c(=O)cc(-c4cc(F)c(Cl)nc4Cl)[nH]c23)cc1OC`, which EC50 [1] is on record?
Answer: The EC50 was 230 nM.

Question: Which EC50 [1] does the source give for `O=c1cc(C(F)(F)F)[nH]c2c(-c3cccc4ccccc34)c(C(F)(F)F)nn12` here?
Answer: Its EC50 is 4980 nM.

Question: Which EC50 [1] does the source give for `CC(C)(C)c1cc(=O)n2nc(C(F)(F)F)c(-c3ccccc3)c2[nH]1` here?
Answer: The EC50 was 6190 nM.

Question: With `O=c1cc(CCl)[nH]c2c(-c3ccc(Cl)cc3)c(C(F)(F)F)nn12` as the molecule, how does the EC50 [1] read?
Answer: Its EC50 is 2330 nM.

Question: Which Activity [6] does the source give for `Cc1nn2c(=O)cc(CCl)[nH]c2c1-c1ccccc1` here?
Answer: Its Activity is “inactive”.

Question: With `O=c1cc(C(F)(F)F)[nH]c2c(-c3ccc(Cl)cc3)c(C(F)(F)F)nn12` as the molecule, how does the EC50 [1] read?
Answer: Its EC50 is 2060 nM.

Question: With `O=c1cc(-c2cccc([N+](=O)[O-])c2)[nH]c2c(-c3cccs3)c(C(F)(F)F)nn12` as the molecule, how does the EC50 [1] read?
Answer: Its EC50 is 580 nM.

Question: Which EC50 [1] does the source give for `O=c1cc(CCl)[nH]c2c(-c3cccc4ccccc34)c(C(F)(F)F)nn12` here?
Answer: Its EC50 is 1250 nM.

Question: For `COc1ccc(-c2cc(=O)n3nc(C(F)(F)F)c(-c4ccccc4)c3[nH]2)cc1`, which EC50 [1] is on record?
Answer: Its EC50 is 1930 nM.

Question: Which Activity [6] does the source give for `Oc1cc(-c2ccccc2)nc2c(-c3ccccc3)c(C(F)(F)F)nn12` here?
Answer: Its Activity is “inactive”.

Question: With `O=c1cc(C(F)(F)F)[nH]c2c(-c3c[nH]c4ccccc34)c(C(F)(F)F)nn12` as the molecule, how does the Activity [6] read?
Answer: The Activity was “inactive”.

Question: Which EC50 [1] does the source give for `O=c1cc(-c2cc(F)c(F)c(F)c2F)[nH]c2c(-c3cccs3)c(C(F)(F)F)nn12` here?
Answer: Its EC50 is 160 nM.

Question: With `O=c1cc(CCl)[nH]c2c(-c3ccccc3)c(C(F)(F)F)nn12` as the molecule, how does the EC50 [1] read?
Answer: Its EC50 is 2270 nM.

Question: What about the Activity [7] of the same molecule?
Answer: Its Activity is “Active”.

Question: And the Activity [8]?
Answer: The Activity was “Active”.
